In ChEMBL document CHEMBL1137710, “Synthesis and in vitro antitumor activity of new quinoxaline derivatives” (2009):

Legend:
Format in all cases: functional
CCRF-CEM = test: Growth inhibition of human CCRF-CEM cells after 48 hrs by sulforhodamine B assay; conditions: for TGI: read-out: pTGI (converted)
Method in brief: (§1)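 NCI 60-human-tumor-cell-line panel, with compounds tested over a 5-log dose range. Values are taken from dose-response curves as log10 molar concentrations: GI50 is 50% net growth inhibition, TGI is total growth inhibition, and LC50 is 50% net cell death.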

HL-60(TB) = test: Growth inhibition of human HL-60(TB) cells after 48 hrs by sulforhodamine B assay; conditions: HL-60, 48 h; for TGI: read-out: pTGI (converted)
Method in brief: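 Tested only on compounds active in a three-line prescreen, in the NCI 60-human-tumour-cell-line panel over a 5-log dose range. Values come from dose–response curves as log10 molar GI50, the concentration inhibiting 50% net cell growth. Log10 TGI (total growth inhibition) and log10 LC50 (50% net cell death) were derived too. Mean graph midpoints include insensitive lines at the highest concentration tested.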

K562 = test: Growth inhibition of human K562 cells after 48 hrs by sulforhodamine B assay; conditions: K562, 48 h; for TGI: read-out: pTGI (converted); method in brief: as §1
EKVX = test: Growth inhibition of human EKVX cells after 48 hrs by sulforhodamine B assay; method in brief: as §1
HOP-62 = test: Growth inhibition of human HOP62 cells after 48 hrs by sulforhodamine B assay; conditions: HOP-62, 48 h; for TGI: read-out: pTGI (converted); method in brief: as §1
NCI-H226 = test: Growth inhibition of human NCI-H226 cells after 48 hrs by sulforhodamine B assay; conditions: NCI-H226, 48 h; for TGI: read-out: pTGI (converted); method in brief: as §1
NCI-H460 = test: Growth inhibition of human NCI-H460 cells after 48 hrs by sulforhodamine B assay; conditions: NCI-H460, 48 h; for TGI: read-out: pTGI (converted); method in brief: as §1
NCI-H522 = test: Growth inhibition of human NCI-H522 cells after 48 hrs by sulforhodamine B assay; conditions: NCI-H522, 48 h; for TGI: read-out: pTGI (converted); method in brief: as §1
HCT-15 = test: Growth inhibition of human HCT15 cells after 48 hrs by sulforhodamine B assay; conditions: HCT-15, 48 h; method in brief: as §1
KM12 = test: Growth inhibition of human KM12 cells after 48 hrs by sulforhodamine B assay; conditions: KM12, 48 h; for TGI: read-out: pTGI (converted); method in brief: as §1
SF-539 = test: Growth inhibition of human SF539 cells after 48 hrs by sulforhodamine B assay; conditions: SF-539, 48 h; for TGI: read-out: pTGI (converted); method in brief: as §1
Malme-3M = test: Growth inhibition of human MALME-3M cells after 48 hrs by sulforhodamine B assay; conditions: for CC50: read-out: pLC50 (the source's name) (converted); for TGI: read-out: pTGI (converted); method in brief: as §1
M14 = test: Growth inhibition of human M14 cells after 48 hrs by sulforhodamine B assay; conditions: M14, 48 h; for CC50: read-out: pLC50 (the source's name) (converted); for TGI: read-out: pTGI (converted); method in brief: as §1
UACC-62 = test: Growth inhibition of human UACC62 cells after 48 hrs by sulforhodamine B assay; conditions: UACC-62, 48 h; for CC50: read-out: pLC50 (the source's name) (converted); for TGI: read-out: pTGI (converted)
Method in brief: (§2)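 Run in the NCI 60-human-tumour-cell-line panel, tested over a 5-log dose range. Dose–response curves gave three values per cell line, each as a log10 molar concentration: GI50 (50% inhibition of net cell growth), TGI (total inhibition of net growth) and LC50 (50% net cell death). The mean graph midpoint is the arithmetic mean over all lines, with insensitive lines entered at the highest concentration tested.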

OVCAR-3 = test: Growth inhibition of human OVCAR-3 cells after 48 hrs by sulforhodamine B assay; conditions: OVCAR-3, 48 h; for CC50: read-out: pLC50 (the source's name) (converted); for TGI: read-out: pTGI (converted); method in brief: as §1
OVCAR-4 = test: Growth inhibition of human OVCAR4 cells after 48 hrs by sulforhodamine B assay; conditions: OVCAR-4, 48 h; for CC50: read-out: pLC50 (the source's name) (converted); for TGI: read-out: pTGI (converted); method in brief: as §1
SK-OV-3 = test: Growth inhibition of human SKOV3 cells after 48 hrs by sulforhodamine B assay; conditions: SK-OV-3, 48 h; for CC50: read-out: pLC50 (the source's name) (converted); for TGI: read-out: pTGI (converted); method in brief: as §1
786-0 = test: Growth inhibition of human 786-0 cells after 48 hrs by sulforhodamine B assay; conditions: 786-0, 48 h; for CC50: read-out: pLC50 (the source's name) (converted); for TGI: read-out: pTGI (converted); method in brief: as §1
A498 = test: Growth inhibition of human A498 cells after 48 hrs by sulforhodamine B assay; conditions: A498, 48 h; for CC50: read-out: pLC50 (the source's name) (converted); for TGI: read-out: pTGI (converted); method in brief: as §1
CAKI-1 = test: Growth inhibition of human Caki1 cells after 48 hrs by sulforhodamine B assay; conditions: CAKI-1, 48 h; for CC50: read-out: pLC50 (the source's name) (converted); for TGI: read-out: pTGI (converted); method in brief: as §1
SN12C = test: Growth inhibition of human SN12C cells after 48 hrs by sulforhodamine B assay; conditions: for CC50: read-out: pLC50 (the source's name) (converted); for TGI: read-out: pTGI (converted); method in brief: as §2
TK-10 = test: Growth inhibition of human TK10 cells after 48 hrs by sulforhodamine B assay; conditions: TK-10, 48 h; for CC50: read-out: pLC50 (the source's name) (converted); for TGI: read-out: pTGI (converted); method in brief: as §2
UO-31 = test: Growth inhibition of human UO31 cells after 48 hrs by sulforhodamine B assay; conditions: UO-31, 48 h; for CC50: read-out: pLC50 (the source's name) (converted); for TGI: read-out: pTGI (converted); method in brief: as §2
NCI/ADR-RES = test: Growth inhibition of human NCI/ADR-RES cells after 48 hrs by sulforhodamine B assay; conditions: for CC50: read-out: pLC50 (the source's name) (converted); for TGI: read-out: pTGI (converted); method in brief: as §1
MDA-MB-231 = test: Growth inhibition of human MDA-MB-231 cells after 48 hrs by sulforhodamine B assay; conditions: MDA-MB-231, 48 h; for CC50: read-out: pLC50 (the source's name) (converted); for TGI: read-out: pTGI (converted); method in brief: as §1
T47D = test: Growth inhibition of human T47D cells after 48 hrs by sulforhodamine B assay; conditions: for CC50: read-out: pLC50 (the source's name) (converted); for TGI: read-out: pTGI (converted); method in brief: as §2

Nc1cc(N)c2nc(-c3ccccc3)c(NCc3ccc(Cl)c(Cl)c3)nc2c1
GI50 (CCRF-CEM): 0.132 µM
LC50 (CCRF-CEM): 17.4 µM
TGI (CCRF-CEM): 1.82 µM
GI50 (HL-60(TB)): 1.82 µM
LC50 (HL-60(TB)): > 100 µM
TGI (HL-60(TB)): 7.94 µM
GI50 (K562): 3.09 µM
LC50 (K562): > 100 µM
TGI (K562): 17.8 µM
GI50 (EKVX): 11 µM
LC50 (50% net cell kill) (EKVX): > 100 µM
TGI (EKVX; read-out: pTGI (converted)): 38.9 µM
GI50 (HOP-62): 15.8 µM
LC50 (HOP-62): 64.6 µM
TGI (HOP-62): 31.6 µM
GI50 (NCI-H226): 22.4 µM
LC50 (NCI-H226): 95.5 µM
TGI (NCI-H226): 46.8 µM
GI50 (NCI-H460): 20.9 µM
LC50 (50% net cell kill) (NCI-H460): > 100 µM
TGI (NCI-H460): 46.8 µM
GI50 (NCI-H522): 2.04 µM
LC50 (NCI-H522): 22.4 µM
TGI (NCI-H522): 4.9 µM
GI50 (HCT-15): 4.68 µM
LC50 (HCT-15): > 100 µM
TGI (HCT-15; read-out: pTGI (converted)): > 100 µM
GI50 (KM12): 3.39 µM
LC50 (50% net cell kill) (KM12): > 100 µM
TGI (KM12): 21.4 µM
GI50 (SF-539): 4.57 µM
LC50 (SF-539): 83.2 µM
TGI (SF-539): 18.6 µM
GI50 (Malme-3M): 3.39 µM
CC50 (Malme-3M): 50.1 µM
TGI (Malme-3M): 13.8 µM
GI50 (M14): 15.8 µM
CC50 (M14): 75.9 µM
TGI (M14): 34.7 µM
GI50 (UACC-62): 14.1 µM
CC50 (UACC-62): 67.6 µM
TGI (UACC-62): 30.9 µM
GI50 (OVCAR-3): 2.63 µM
CC50 (OVCAR-3): 31.6 µM
TGI (OVCAR-3): 6.92 µM
GI50 (OVCAR-4): 11.7 µM
CC50 (OVCAR-4): > 100 µM
TGI (OVCAR-4): > 100 µM
GI50 (SK-OV-3): 18.6 µM
CC50 (SK-OV-3): 69.2 µM
TGI (SK-OV-3): 36.3 µM
GI50 (786-0): 13.2 µM
CC50 (786-0): 70.8 µM
TGI (786-0): 30.2 µM
GI50 (A498): 17.4 µM
CC50 (A498): 60.3 µM
TGI (A498): 32.4 µM
GI50 (CAKI-1): 13.2 µM
CC50 (CAKI-1): > 100 µM
TGI (CAKI-1): 52.5 µM
GI50 (SN12C): 6.03 µM
CC50 (SN12C): 87.1 µM
TGI (SN12C): 24 µM
GI50 (TK-10): 12.9 µM
CC50 (TK-10): 72.4 µM
TGI (TK-10): 30.2 µM
GI50 (UO-31): 4.17 µM
CC50 (UO-31): > 100 µM
TGI (UO-31): > 100 µM
GI50 (NCI/ADR-RES): 17.4 µM
CC50 (NCI/ADR-RES): > 100 µM
TGI (NCI/ADR-RES): 45.7 µM
GI50 (MDA-MB-231): 1.58 µM
CC50 (MDA-MB-231): > 100 µM
TGI (MDA-MB-231): 4.47 µM
GI50 (T47D): 19.5 µM
CC50 (T47D): > 100 µM
TGI (T47D): 55 µM

COc1ccc(Sc2nc3cc(N)cc(N)c3nc2-c2ccccc2)cc1
GI50 (CCRF-CEM): 2.29 µM
LC50 (CCRF-CEM): > 100 µM
TGI (CCRF-CEM): 8.32 µM
GI50 (HL-60(TB)): 4.27 µM
LC50 (HL-60(TB)): > 100 µM
TGI (HL-60(TB)): > 100 µM
GI50 (K562): 9.77 µM
LC50 (K562): > 100 µM
TGI (K562): > 100 µM
GI50 (HOP-62): > 100 µM
LC50 (HOP-62): > 100 µM
TGI (HOP-62): > 100 µM
LC50 (NCI-H226): > 100 µM
TGI (NCI-H226): > 100 µM
GI50 (NCI-H460): 20 µM
LC50 (50% net cell kill) (NCI-H460): > 100 µM
TGI (NCI-H460): > 100 µM
GI50 (NCI-H522): 3.24 µM
LC50 (NCI-H522): > 100 µM
TGI (NCI-H522): > 100 µM
GI50 (KM12): 28.2 µM
LC50 (50% net cell kill) (KM12): > 100 µM
TGI (KM12): > 100 µM
GI50 (SF-539): 10 µM
LC50 (SF-539): > 100 µM
TGI (SF-539): > 100 µM
GI50 (Malme-3M): 33.1 µM
CC50 (Malme-3M): > 100 µM
TGI (Malme-3M): 95.5 µM
GI50 (M14): > 100 µM
CC50 (M14): > 100 µM
TGI (M14): > 100 µM
GI50 (UACC-62): 38 µM
CC50 (UACC-62): > 100 µM
TGI (UACC-62): > 100 µM
CC50 (OVCAR-3): > 100 µM
TGI (OVCAR-3): > 100 µM
CC50 (OVCAR-4): > 100 µM
TGI (OVCAR-4): > 100 µM
GI50 (SK-OV-3): 33.1 µM
CC50 (SK-OV-3): > 100 µM
TGI (SK-OV-3): > 100 µM
GI50 (786-0): 13.2 µM
CC50 (786-0): 70.8 µM
TGI (786-0): 30.2 µM
GI50 (A498): 17.4 µM
CC50 (A498): 60.3 µM
TGI (A498): 32.4 µM
GI50 (CAKI-1): 13.2 µM
CC50 (CAKI-1): > 100 µM
TGI (CAKI-1): 52.5 µM
GI50 (SN12C): 6.03 µM
CC50 (SN12C): 87.1 µM
TGI (SN12C): 24 µM
GI50 (TK-10): 12.9 µM
CC50 (TK-10): 72.4 µM
TGI (TK-10): 30.2 µM
GI50 (UO-31): 4.17 µM
CC50 (UO-31): > 100 µM
TGI (UO-31): > 100 µM
GI50 (NCI/ADR-RES): > 100 µM
CC50 (NCI/ADR-RES): > 100 µM
TGI (NCI/ADR-RES): > 100 µM
GI50 (MDA-MB-231): > 100 µM
CC50 (MDA-MB-231): > 100 µM
TGI (MDA-MB-231): > 100 µM
GI50 (T47D): > 100 µM
CC50 (T47D): > 100 µM
TGI (T47D): > 100 µM
